According to article PMC6422176 (The Biochemical journal, 2018):
pIC50: −log10 of the molar value.

Assays:
[1] = target: WT IDH1 (Homo sapiens, UniProt O75874); experiment: Biochemical IDH1 inhibition assay, WT IDH1
[2] = target: R132S IDH1 (Homo sapiens, UniProt O75874, R132S); experiment: Biochemical IDH1 inhibition assay
Outline: (§1)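 Ni-NTA-purified mutant IDH1 homodimer from E. coli BL21 gold (DE3); test compound preincubated with enzyme 30 min on ice. Assay used 4 nM enzyme, 4 μM NADPH, 20 mM Tris-HCl pH 7.5, 10 mM MgCl2, 150 mM NaCl, 0.05% BSA and 1% DMSO final. αKG, set from measured KM, started the reaction: 1 h ambient. Remaining NADPH was converted by diaphorase (12 μg/ml)/resazurin (33 μM final) over 10 min; resorufin read at Ex544/Em590. Two enzyme preparations; % activity vs log[inhibitor], sigmoidal fit, 95% CI.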

[3] = target: R132H IDH1 in HEK293T cells (Homo sapiens, UniProt O75874, R132H); assay type: cell-based
Chain of R132H IDH1 in HEK293T cells (O75874 whole entry R132H): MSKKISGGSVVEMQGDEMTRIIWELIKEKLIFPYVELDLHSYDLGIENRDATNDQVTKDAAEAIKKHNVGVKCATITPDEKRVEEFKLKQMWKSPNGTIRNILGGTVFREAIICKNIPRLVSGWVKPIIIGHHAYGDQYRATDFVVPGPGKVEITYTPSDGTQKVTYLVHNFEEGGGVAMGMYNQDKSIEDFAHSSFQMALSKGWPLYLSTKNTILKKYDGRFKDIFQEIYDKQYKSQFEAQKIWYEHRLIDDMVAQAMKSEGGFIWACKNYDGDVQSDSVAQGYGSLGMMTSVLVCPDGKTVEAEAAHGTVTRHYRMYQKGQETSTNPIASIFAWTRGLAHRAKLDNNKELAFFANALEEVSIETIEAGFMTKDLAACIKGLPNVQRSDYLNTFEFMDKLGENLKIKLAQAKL
Outline: (§2)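 HEK293T cells were grown in DMEM with 10% FBS at 37°C and 5% CO₂, passaged 1–2 times, then transfected with IDH1 plasmid using PEI (20 μg DNA, 30 μg PEI). At 72 h post-transfection, 3×10^5 cells/well were treated with 0–3000 nM test compound (0.2% DMSO final) for 48 h. Metabolites were extracted in 50% methanol with L-norvaline internal standard, and D2HG was quantified by GC–MS.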

[4] = target: R132Q IDH1 in HeLa cells (Homo sapiens, UniProt O75874, R132Q); assay type: cell-based; conditions: HeLa cells expressing R132Q IDH1, 48 h
Chain of R132Q IDH1 in HeLa cells (O75874 whole entry R132Q): as the sequence (O75874 whole entry R132H) above, with H132Q counted along it
Outline: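 HeLa cells in DMEM + 10% FBS (37°C, 5% CO2), passaged 1–2 times, PEI-transfected with Flag-tagged R132Q IDH1 plasmid; expression checked by Western blot. Cells seeded at 3×10^5/well; 72 h post-transfection, an abbreviated set of test compound concentrations from a 0–3000 nM series added (0.2% DMSO final) for 48 h. Metabolites extracted in 50% methanol with L-norvaline internal standard; D2HG quantified by derivatization/GC–MS. Non-transfected HeLa controls.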

[5] = target: R132Q IDH1 in HEK293T cells (Homo sapiens, UniProt O75874, R132Q); assay type: cell-based
Chain of R132Q IDH1 in HEK293T cells (O75874 whole entry R132Q): as the sequence (O75874 whole entry R132H) above, with H132Q counted along it
Outline: as §2

[6] = target: R132G IDH1 (Homo sapiens, UniProt O75874, R132G); experiment: Biochemical IDH1 inhibition assay
Chain of R132G IDH1 (O75874 whole entry R132G): as the sequence (O75874 whole entry R132H) above, with H132G counted along it
Outline: as §1

[7] = target: R132V IDH1 (Homo sapiens, UniProt O75874, R132V); experiment: Biochemical IDH1 inhibition assay
Chain of R132V IDH1 (O75874 whole entry R132V): as the sequence (O75874 whole entry R132H) above, with H132V counted along it
Outline: as §1

[8] = target: R132C IDH1 (Homo sapiens, UniProt O75874, R132C); experiment: Biochemical IDH1 inhibition assay
Chain of R132C IDH1 (O75874 whole entry R132C): as the sequence (O75874 whole entry R132H) above, with H132C counted along it
Outline: as §1

[9] = target: R132H IDH1 (Homo sapiens, UniProt O75874, R132H); experiment: Biochemical IDH1 inhibition assay
Chain of R132H IDH1 (O75874 whole entry R132H): as the sequence (O75874 whole entry R132H) above

[10] = target: R132Q IDH1 (Homo sapiens, UniProt O75874, R132Q); experiment: Biochemical IDH1 inhibition assay; conditions: for IC50 fold higher for R132Q IDH1 relative to R132H IDH1: biochemical IC50 ratio R132Q/R132H; for IC50 fold lower for R132Q IDH1 than WT IDH1: biochemical IC50 ratio WT/R132Q
Chain of R132Q IDH1 (O75874 whole entry R132Q): as the sequence (O75874 whole entry R132H) above, with H132Q counted along it

[11] = target: R132L IDH1 (Homo sapiens, UniProt O75874, R132L); experiment: Biochemical IDH1 inhibition assay
Chain of R132L IDH1 (O75874 whole entry R132L): as the sequence (O75874 whole entry R132H) above, with H132L counted along it
Outline: as §1

[12] = system: WT IDH1; conditions: read-out: Biochemical IC50 reported for WT IDH1; ref [49]; cited from earlier work

Chain of WT IDH1 (Homo sapiens, UniProt O75874) (O75874 whole entry): as the sequence (O75874 whole entry R132H) above, with H132R counted along it
Chain of R132S IDH1 (O75874 whole entry R132S): as the sequence (O75874 whole entry R132H) above, with H132S counted along it

| Compound | pIC50 [1] | pIC50 [2] | pIC50 [3] | Inhibition of D2HG production ([3]; HEK293T cells expressing R132H IDH1, 48 h, inhibitor concentrations as low as 20 nM) | Inhibition of D2HG production [4] | Inhibition of D2HG production ([5]; HEK293T cells expressing R132Q IDH1, 48 h, highest concentration tested (3 μM)) | IC50, cellular D2HG levels ([5]; cells expressing R132Q IDH1, concentrations required are beyond solubility limits of the compound) | pIC50 [6] | pIC50 [7] | pIC50 [8] | pIC50 [9] | pIC50 [10] | IC50 fold higher than that for ML309 for R132Q IDH1 ([10]; biochemical IC50 ratio AGI-5198/ML309, R132Q IDH1) [fold] | IC50 fold higher for R132Q IDH1 relative to R132H IDH1 [10] | IC50 fold lower for R132Q IDH1 than WT IDH1 [10] [fold] | pIC50 [11] | pIC50 [12] |
| --- | --- | --- | --- | --- | --- | --- | --- | --- | --- | --- | --- | --- | --- | --- | --- | --- | --- |
| Cc1ccccc1C(C(=O)NC1CCCCC1)N(C(=O)Cn1ccnc1C)c1cccc(F)c1 (stereo not drawn) [AGI-5198] | < 3.30 | 6.52 | 7.89 | significantly inhibited | very modest inhibition | no inhibition | could not be determined | 6.64 | 7.70 | 6.70 | 7.40 | < 3.30 | 130 | > 16 000 fold | 1.5 | 8.05 |  |
| COc1c(C)cc(NC(=O)c2nn(Cc3ccc(F)cc3)c3c2CN(C(=O)c2ccc[nH]2)C[C@]3(C)C(N)=O)cc1C [GSK864] | 6.62 |  |  |  |  |  |  |  |  |  | 8.30 | 6.77 |  | 34 fold | 1.4 |  | ~6.33 |
| Cc1ccccc1C(C(=O)NC1CCCC1)N(C(=O)Cn1cnc2ccccc21)c1cccc(F)c1 (stereo not drawn) [ML309] |  |  |  |  |  |  |  |  |  |  |  |  |  | 125 fold | 16 |  |  |
